Laboratory results taken from paper PMC2215654 (The Journal of General Physiology, 1984).
Read-outs that look alike come from different tables or passages of the source. Each block holds one compound with its values, some of them ahead of it.

What was measured:
[1] = system: red cells (net chloride permeability); assay: Net KCl flux with valinomycin into low chloride medium, 0C; format: cell-based, human
Procedure, shortened: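 Nystatin-treated high-Cl cells were washed in 150K, then 10K-Hi. Net K+ efflux was measured at 0°C, 0.1% hematocrit, in 10K-Hi with 1.33% ethanol, started by adding graded valinomycin, with or without 10 uM DIDS. K+ was read by flame photometry and taken as net KCl efflux. PK/PCl came from Goldman-equation fits, with PK linear in valinomycin and PK = 0.5 PRb.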

[2] = system: red cells (valinomycin-induced Rb+ exchange); assay: 86Rb exchange with valinomycin, 0C; format: cell-based, human
Procedure, shortened: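 Human red cells washed in 150 mM NaCl, 2 mM KCl, 20 mM HEPES pH 7.4, then loaded 17 h at 37°C (50% hematocrit) with ~5 uCi/ml 86Rb in 5 mM adenosine/chloramphenicol buffer. Efflux ran at 0°C, 0.1% hematocrit, in 48 mM NaCl/112 mM KCl/5 mM HEPES pH 7.2 with 1.33% ethanol. Valinomycin was added last, with or without 10 uM DIDS. Timed samples were centrifuged to give the efflux rate constant.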

[3] = biological target: T1, human erythrocyte anion exchange protein (band 3) (Homo sapiens, UniProt P02730); format: cell-based; conditions: Table III mean
T1 sequence (P02730 1-911): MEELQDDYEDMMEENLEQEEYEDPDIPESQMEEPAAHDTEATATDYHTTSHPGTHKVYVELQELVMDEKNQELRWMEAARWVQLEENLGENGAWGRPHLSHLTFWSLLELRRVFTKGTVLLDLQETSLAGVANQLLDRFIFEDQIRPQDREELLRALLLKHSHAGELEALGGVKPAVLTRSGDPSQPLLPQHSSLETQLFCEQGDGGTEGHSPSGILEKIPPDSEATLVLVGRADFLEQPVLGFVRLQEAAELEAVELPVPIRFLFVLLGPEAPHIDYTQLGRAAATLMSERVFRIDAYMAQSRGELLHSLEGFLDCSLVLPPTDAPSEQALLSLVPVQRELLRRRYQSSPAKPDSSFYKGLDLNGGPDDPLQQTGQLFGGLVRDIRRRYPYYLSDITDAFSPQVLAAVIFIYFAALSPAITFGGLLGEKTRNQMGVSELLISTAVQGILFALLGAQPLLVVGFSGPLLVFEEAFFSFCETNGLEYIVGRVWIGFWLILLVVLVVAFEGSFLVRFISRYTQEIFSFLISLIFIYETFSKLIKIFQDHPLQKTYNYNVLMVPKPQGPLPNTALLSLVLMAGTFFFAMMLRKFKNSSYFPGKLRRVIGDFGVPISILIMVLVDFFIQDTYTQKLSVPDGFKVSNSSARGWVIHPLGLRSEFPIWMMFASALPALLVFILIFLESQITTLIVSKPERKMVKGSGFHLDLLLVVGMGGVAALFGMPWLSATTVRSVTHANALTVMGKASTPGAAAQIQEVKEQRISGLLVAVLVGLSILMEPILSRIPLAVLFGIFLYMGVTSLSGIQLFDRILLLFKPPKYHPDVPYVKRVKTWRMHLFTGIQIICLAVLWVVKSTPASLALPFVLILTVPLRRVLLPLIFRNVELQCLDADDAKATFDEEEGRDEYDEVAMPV
Procedure, shortened: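 Washed cells in 60K-Hi (pH 7.2) were pretreated 45 min at 37°C, 10% hematocrit, with 2.5 uM (low pH) or 5 uM (high pH) H2DIDS. They were albumin-washed, nystatin-treated (75 ug/ml, 10 min each in 60K-Hi then 60K-Lo, 0°C) and washed into 60K-Lo at pH 7.2 or 9.0. 36Cl efflux with graded H2DIDS and Cl ratios were measured at 0°C in those media. ID50 came from Dixon-plot x-intercepts.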

[4] = biological target: T1, human erythrocyte anion exchange protein (band 3); assay: H2DIDS inhibition of chloride exchange in resealed ghosts with Cli < Clo, 0C; format: cell-based
Procedure, shortened: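 Washed cells were lysed at 0°C in 3.5 mM acetic acid, 4 mM MgSO4, 1 mM EGTA. Tris/KCl/sodium citrate was added for 10 or 60 mM internal Cl; after 10 min at 0°C, ghosts were resealed 45 min at 37°C. They were washed in 60 mM NaCl, 60 mM Na citrate, 5 mM HEPES, 5 mM glucose, MgSO4, pH 7.2. 36Cl efflux with graded H2DIDS was measured at 0°C; ID50 came from Dixon-plot x-intercepts.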

Structure (SMILES): CC(C)[C@@H]1NC(=O)[C@H](C)OC(=O)[C@@H](C(C)C)NC(=O)[C@@H](C(C)C)OC(=O)[C@H](C(C)C)NC(=O)[C@H](C)OC(=O)[C@@H](C(C)C)NC(=O)[C@@H](C(C)C)OC(=O)[C@H](C(C)C)NC(=O)[C@H](C)OC(=O)[C@@H](C(C)C)NC(=O)[C@@H](C(C)C)OC1=O [valinomycin]
- PK/PCl ratio ([1]; 10 uM valinomycin, 10K-Hi medium, assuming PK = 0.5 PRb): 33
- PK/PCl ratio ([1]; valinomycin, other experiments, medium with 150 mM NaCl and 10 mM KCl): > 20
- PRb ([2]; Fig. 7, control cells, 10 uM valinomycin): 0.09134 mmol/kg Hb - min - mM

- ID50* (no chloride gradient), mean ([3]; extracellular Cl 60 mM, intracellular Cl ~60 mM, 0C): 0.24 AM
- ID50 (chloride gradient induced by increasing pH), mean ([3]; intracellular Cl averaged 14.4 mM, mean Clo/Cli 4.66, 0C): 0.47 AM
- ID50/ID50*, mean ([3]; mean Clo/Cli 4.66): 2.00
- ID50* (no chloride gradient), mean ([4]; Table II mean, extracellular Cl 60 mM, intracellular Cl ~60 mM, 0C): 0.15 AM
- ID50 (with chloride gradient Clo > Cli), mean ([4]; Table II mean, intracellular Cl averaged 27.8 mM, mean Clo/Cli 2.35, 0C): 0.21 AM
- ID50/ID50*, mean ([4]; Table II mean, mean Clo/Cli 2.35): 1.41
- increase in ID50 caused by high pH ([4]; pH 9.0 versus pH 7.2, chloride ratio nearly invariant with pH): 30%
Structure (SMILES): O=S(=O)(O)c1cc(N=C=S)ccc1CCc1ccc(N=C=S)cc1S(=O)(=O)O [H2DIDS, 4,4'-diisothiocyano-1,2-diphenylethane-2,2'-disulfonic acid]

Structure (SMILES): O=S(=O)(O)c1cc(N=C=S)ccc1C=Cc1ccc(N=C=S)cc1S(=O)(=O)O [DIDS, 4,4'-diisothiocyano-stilbene-2,2'-disulfonic acid]
- plateau net KCl efflux ([1]; in the presence of 10 uM DIDS, high valinomycin concentrations): greatly reduced
- effect on Rb+ exchange ([2]; DIDS 10 uM, valinomycin-induced Rb+ exchange): no significant effect
- PRb ([2]; Fig. 7, 10 uM valinomycin with 10 uM DIDS present): 0.09216 mmol/kg Hb - min - mM
